Measured values reported in ChEMBL document CHEMBL5046221, “Identification of Pyrimidine-Based Lead Compounds for Understudied Kinases Implicated in Driving Neurodegeneration” (J Med Chem, 2022).

Experiments:
[1] = molecular target: MAP/microtubule affinity-regulating kinase 3 (Homo sapiens, UniProt P27448); assay: Displacement of tracer K9 from NLuc fused MARK3 (unknown origin) expressed in HEK293 cells by NanoBRET assay; format: cell-based
[2] = molecular target: T1, Myosin light chain kinase 2, skeletal/cardiac muscle (Homo sapiens, UniProt Q9H1R3); assay: Inhibition of full length recombinant human MYLK2 using KKLNRTLSFAEPG as substrate incubated for 40 mins in presence of [gamma-33P-ATP] by radiometric scintillation assay
In short: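 Eurofins radiometric enzymatic assay with ATP at Km for each kinase. IC50 was derived from a 9-point dose–response curve run in duplicate.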

[3] = molecular target: T2, MAP/microtubule affinity-regulating kinase 4 (Homo sapiens, UniProt Q96L34); assay: Displacement of tracer K5 from NLuc fused MARK4 (unknown origin) expressed in HEK293 cells by NanoBRET assay; format: cell-based
T2 sequence (Q96L34 whole entry): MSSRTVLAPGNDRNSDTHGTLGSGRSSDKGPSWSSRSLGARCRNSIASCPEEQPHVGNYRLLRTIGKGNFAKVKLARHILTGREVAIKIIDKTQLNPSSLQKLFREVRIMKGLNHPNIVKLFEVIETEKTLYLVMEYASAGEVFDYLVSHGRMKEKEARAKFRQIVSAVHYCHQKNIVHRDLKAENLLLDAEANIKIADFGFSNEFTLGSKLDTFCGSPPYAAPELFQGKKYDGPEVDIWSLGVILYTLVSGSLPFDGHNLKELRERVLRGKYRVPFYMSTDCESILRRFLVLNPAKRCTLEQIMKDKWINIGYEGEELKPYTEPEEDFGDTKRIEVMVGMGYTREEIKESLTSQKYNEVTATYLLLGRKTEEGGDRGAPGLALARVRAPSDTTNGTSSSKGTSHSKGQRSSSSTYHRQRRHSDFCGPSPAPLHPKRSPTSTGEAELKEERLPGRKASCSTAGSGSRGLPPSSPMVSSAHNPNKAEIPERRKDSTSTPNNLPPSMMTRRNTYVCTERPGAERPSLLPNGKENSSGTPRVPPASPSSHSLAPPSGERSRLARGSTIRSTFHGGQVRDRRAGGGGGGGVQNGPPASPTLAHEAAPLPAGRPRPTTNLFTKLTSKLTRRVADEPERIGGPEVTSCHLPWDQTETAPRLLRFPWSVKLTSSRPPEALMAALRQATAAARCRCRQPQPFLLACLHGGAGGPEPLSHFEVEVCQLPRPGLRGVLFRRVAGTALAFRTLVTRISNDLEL

[4] = molecular target: T1, Myosin light chain kinase 2, skeletal/cardiac muscle; assay: Inhibition of NanoLuc-fused MYLK2 (unknown origin) expressed in HEK293 cells incubated for 2 hrs by NanoBRET assay; format: cell-based
In short: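 Cellular NanoBRET target-engagement assays were run by Carna Biosciences to the manufacturer's protocol. Dose–response was in singlicate, with compounds tested at concentrations up to 10 μM.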

[5] = molecular target: T3, Serine/threonine-protein kinase TBK1 (Homo sapiens, UniProt Q9UHD2); assay: Displacement of tracer K5 from NLuc fused TBK1 (unknown origin) expressed in HEK293 cells by NanoBRET assay; format: cell-based
T3 sequence (Q9UHD2 whole entry): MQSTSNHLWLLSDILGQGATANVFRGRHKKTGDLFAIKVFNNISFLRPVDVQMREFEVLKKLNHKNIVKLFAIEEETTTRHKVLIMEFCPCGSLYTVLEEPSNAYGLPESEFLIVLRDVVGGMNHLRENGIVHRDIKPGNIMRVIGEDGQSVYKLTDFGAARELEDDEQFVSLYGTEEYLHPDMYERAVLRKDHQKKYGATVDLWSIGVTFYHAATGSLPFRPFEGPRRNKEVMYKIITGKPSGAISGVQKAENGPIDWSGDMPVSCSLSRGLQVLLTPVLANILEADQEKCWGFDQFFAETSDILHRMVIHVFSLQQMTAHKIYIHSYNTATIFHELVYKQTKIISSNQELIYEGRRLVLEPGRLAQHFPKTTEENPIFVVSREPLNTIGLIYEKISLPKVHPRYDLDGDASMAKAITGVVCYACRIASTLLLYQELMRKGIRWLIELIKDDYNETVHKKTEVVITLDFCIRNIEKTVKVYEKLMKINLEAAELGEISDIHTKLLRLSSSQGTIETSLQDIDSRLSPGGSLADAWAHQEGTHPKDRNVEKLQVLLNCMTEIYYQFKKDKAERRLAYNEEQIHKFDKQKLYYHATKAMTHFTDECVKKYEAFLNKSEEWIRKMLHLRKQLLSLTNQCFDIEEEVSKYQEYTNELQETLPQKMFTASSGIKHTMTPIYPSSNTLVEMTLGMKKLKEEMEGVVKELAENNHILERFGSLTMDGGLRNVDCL
In short: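 HEK293 cells grown in DMEM with 10% FBS at 37 °C, 5% CO2. NanoBRET assay run in dose–response per manufacturer's protocol with tracer K-5 at 0.5 μM. SEM calculated for assays run more than once.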

[6] = molecular target: T4, Serine/threonine-protein kinase 17B (Homo sapiens) (UniProt O94768); assay: Inhibition of full length recombinant human DRAK2 using KKRPQRRYSNVF as substrate at 1 uM incubated for 120 mins in presence of [gamma-33P-ATP] by radiometric scintillation assay relative to control
T4 sequence (whole entry): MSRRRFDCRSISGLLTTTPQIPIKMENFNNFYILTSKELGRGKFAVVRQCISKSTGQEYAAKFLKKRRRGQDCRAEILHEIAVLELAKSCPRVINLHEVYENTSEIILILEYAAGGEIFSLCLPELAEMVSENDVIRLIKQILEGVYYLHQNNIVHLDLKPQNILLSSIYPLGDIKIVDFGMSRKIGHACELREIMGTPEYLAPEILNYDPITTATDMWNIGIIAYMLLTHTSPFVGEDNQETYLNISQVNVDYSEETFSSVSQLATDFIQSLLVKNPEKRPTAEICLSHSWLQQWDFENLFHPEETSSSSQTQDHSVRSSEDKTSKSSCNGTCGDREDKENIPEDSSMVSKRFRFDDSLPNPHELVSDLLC
In short: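 Eurofins radiometric kinase assay with ATP at Km for each kinase. Compound was tested at a single 1 μM concentration in duplicate, and the result is reported as percent of control.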

[7] = molecular target: T5, Serine/threonine-protein kinase 17A (Homo sapiens, UniProt Q9UEE5); assay: Displacement of tracer K9 from NLuc fused DRAK1 (unknown origin) expressed in HEK293 cells by NanoBRET assay; format: cell-based
T5 sequence (Q9UEE5 whole entry): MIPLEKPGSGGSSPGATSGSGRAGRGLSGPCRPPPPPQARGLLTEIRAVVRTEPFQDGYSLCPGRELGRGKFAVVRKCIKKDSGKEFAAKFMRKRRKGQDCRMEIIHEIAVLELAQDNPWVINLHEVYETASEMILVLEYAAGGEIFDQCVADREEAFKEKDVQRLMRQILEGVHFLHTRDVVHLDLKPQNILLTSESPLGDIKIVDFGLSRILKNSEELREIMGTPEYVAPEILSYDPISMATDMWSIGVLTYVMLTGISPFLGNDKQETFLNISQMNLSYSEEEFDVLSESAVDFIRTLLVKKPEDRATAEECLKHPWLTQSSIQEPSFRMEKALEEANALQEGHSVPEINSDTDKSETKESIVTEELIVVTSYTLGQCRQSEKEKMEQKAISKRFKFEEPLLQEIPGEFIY

[8] = Kinetic solubility of compound in PBS at pH 7.4 incubated for 24 hrs by chemiluminscent nitrogen detection method; format: physicochemical; conditions: buffer, pH 7.4, 24 h
In short: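 Filtrates were quantified by total chemiluminescent nitrogen determination against a calibration curve, with correction for background nitrogen from DMSO and medium.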

[9] = Effective permeability in PBS at 7.4 incubated for 5 hrs by PAMPA analysis; format: ADME; conditions: pH 7.4, 5 h
In short: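 PAMPA: DMSO stocks were diluted in PBS pH 7.4 and placed in the donor compartment, with PBS pH 7.4 in the acceptor, for 5 h. Both compartments were quantified by CLND against a calibration curve, with background nitrogen correction. Effective permeability was calculated from donor and acceptor concentrations using measured rather than assumed solubility.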

T1 sequence (Q9H1R3 whole entry): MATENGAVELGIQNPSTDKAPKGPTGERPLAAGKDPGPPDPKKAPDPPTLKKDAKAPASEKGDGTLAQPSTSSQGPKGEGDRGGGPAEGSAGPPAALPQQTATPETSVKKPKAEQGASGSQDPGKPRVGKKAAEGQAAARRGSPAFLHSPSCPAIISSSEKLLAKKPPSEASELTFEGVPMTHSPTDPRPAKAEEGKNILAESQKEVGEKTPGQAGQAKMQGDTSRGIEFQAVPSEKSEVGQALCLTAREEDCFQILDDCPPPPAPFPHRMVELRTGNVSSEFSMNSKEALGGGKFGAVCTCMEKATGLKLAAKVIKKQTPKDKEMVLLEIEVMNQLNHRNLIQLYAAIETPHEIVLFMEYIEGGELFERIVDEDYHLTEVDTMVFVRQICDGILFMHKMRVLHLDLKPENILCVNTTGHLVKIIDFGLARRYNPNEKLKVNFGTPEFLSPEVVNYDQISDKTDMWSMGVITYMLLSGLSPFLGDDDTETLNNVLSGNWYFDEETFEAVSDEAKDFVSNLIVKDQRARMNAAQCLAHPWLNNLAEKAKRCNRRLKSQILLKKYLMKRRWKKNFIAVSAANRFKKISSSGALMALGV
MAP/microtubule affinity-regulating kinase 3, sequence (P27448 whole entry, the tested form may be a part): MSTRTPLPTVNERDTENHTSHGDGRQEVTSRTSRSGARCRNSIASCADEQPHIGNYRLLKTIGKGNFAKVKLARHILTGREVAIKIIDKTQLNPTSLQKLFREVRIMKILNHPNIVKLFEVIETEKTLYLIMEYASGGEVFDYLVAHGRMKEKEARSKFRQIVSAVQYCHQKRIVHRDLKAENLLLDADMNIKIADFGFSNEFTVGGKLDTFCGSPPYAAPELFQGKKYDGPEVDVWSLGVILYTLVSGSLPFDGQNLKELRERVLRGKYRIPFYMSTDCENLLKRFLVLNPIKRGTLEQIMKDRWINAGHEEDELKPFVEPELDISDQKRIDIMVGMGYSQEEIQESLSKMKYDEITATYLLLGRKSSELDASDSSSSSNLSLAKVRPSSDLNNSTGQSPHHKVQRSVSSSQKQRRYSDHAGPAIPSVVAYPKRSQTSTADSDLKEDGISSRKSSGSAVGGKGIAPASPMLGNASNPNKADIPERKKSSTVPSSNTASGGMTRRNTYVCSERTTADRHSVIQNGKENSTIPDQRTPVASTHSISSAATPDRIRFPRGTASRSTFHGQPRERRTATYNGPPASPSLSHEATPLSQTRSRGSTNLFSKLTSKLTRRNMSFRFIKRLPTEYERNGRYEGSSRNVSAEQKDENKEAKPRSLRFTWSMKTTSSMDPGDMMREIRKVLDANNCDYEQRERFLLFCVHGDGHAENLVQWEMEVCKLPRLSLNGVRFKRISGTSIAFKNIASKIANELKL

Structure (SMILES): Cc1nn(CC(F)(F)F)cc1Nc1nccc(NCCc2cnc[nH]2)n1
- IC50 [1]: > 10 µM
- IC50 [2]: 0.479 µM
- IC50 [3]: > 10 µM
- IC50 [4]: 3.67 µM
- IC50 [5]: > 10 µM
- % control [6]: 91%
- IC50 [7]: > 10 µM
- Kinetic solubility [8]: 177 µM
- Peff [9]: 6.23 10^-8cm/s
